Test results taken from ChEMBL document CHEMBL4834477, “Synthesis and biological evaluation of novel purinyl quinazolinone derivatives as PI3Kδ-specific inhibitors for the treatment of hematologic malignancies” (Bioorg Med Chem, 2021).
Active and inactive are the calls of the source. The rule behind the calls is not given here.

Tests used:
[1] = target: T1, Phosphatidylinositol 4,5-bisphosphate 3-kinase catalytic subunit delta isoform (Homo sapiens) (UniProt O00329); assay: Inhibition of PI3Kdelta in human MOLT-4 cells assessed as inhibition of AKT phosphorylation at Ser473 residue at 1 to 5 uM measured after 3 hrs by western blot assay; format: cell-based; conditions: dose 1-5 µM
T1 sequence (whole entry): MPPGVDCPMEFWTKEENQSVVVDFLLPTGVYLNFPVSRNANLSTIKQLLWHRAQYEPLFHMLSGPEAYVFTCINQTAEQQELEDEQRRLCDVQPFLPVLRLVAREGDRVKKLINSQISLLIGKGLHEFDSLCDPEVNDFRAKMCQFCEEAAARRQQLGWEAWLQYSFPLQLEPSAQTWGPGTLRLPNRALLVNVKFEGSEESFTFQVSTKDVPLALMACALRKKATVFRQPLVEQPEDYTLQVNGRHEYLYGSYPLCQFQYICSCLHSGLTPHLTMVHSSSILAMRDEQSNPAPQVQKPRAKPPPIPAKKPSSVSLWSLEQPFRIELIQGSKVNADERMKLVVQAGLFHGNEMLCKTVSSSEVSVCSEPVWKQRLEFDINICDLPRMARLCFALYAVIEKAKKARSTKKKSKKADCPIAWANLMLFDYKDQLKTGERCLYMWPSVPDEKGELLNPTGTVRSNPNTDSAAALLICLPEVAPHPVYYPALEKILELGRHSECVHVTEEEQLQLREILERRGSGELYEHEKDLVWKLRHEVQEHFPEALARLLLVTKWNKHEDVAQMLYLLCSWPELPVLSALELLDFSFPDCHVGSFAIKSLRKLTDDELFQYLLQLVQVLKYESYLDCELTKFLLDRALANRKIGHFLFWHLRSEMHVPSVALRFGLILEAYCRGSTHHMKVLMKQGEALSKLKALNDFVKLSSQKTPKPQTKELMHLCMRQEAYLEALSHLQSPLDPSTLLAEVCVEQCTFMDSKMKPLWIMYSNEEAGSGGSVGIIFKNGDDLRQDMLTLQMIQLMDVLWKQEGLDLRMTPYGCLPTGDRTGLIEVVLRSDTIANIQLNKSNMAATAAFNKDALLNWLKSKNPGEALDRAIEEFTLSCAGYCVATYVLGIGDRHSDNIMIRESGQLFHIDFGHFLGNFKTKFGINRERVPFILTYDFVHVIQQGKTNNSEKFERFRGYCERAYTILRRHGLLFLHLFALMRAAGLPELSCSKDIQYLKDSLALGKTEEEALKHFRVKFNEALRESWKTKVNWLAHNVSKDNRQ
Outline: (§1)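 Treatment lasted 3 h: SUDHL-5 at 1 μM, MOLT-4 at 5 μM. Cells washed twice in cold PBS and lysed. Proteins resolved on 10–12% SDS-PAGE and blotted to PVDF. Probed for p-AKT S473, p-AKT T308, p-S6 and p-4E-BP1, with β-actin as loading control.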

[2] = tested on: SU-DHL10; assay: Induction of apoptosis in human SU-DHL-10 cells assessed as viable cells at 20 uM measured after 24 hrs by AnnexinV-FITC/PI staining based flowcytometry method (reference value: 90%); format: functional; conditions: read-out: Activity
Outline: (§2)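 Cells exposed to 20 μM compound for 24 h, washed with cold PBS, and stained with Annexin V-FITC and propidium iodide for 15 min at room temperature. Viable, early apoptotic, late apoptotic and necrotic populations quantified by flow cytometry.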

[3] = tested on: SU-DHL10; assay: Induction of apoptosis in human SU-DHL-10 cells assessed as necrotic cells at 20 uM measured after 24 hrs by AnnexinV-FITC/PI staining based flowcytometry method (reference value: 0.2%); format: functional; outline: as §2
[4] = target: T1, Phosphatidylinositol 4,5-bisphosphate 3-kinase catalytic subunit delta isoform (Homo sapiens); assay: Inhibition of PI3Kdelta in human MOLT-4 cells assessed as inhibition of AKT phosphorylation at Thr308 residue at 1 to 5 uM measured after 3 hrs by western blot assay; format: cell-based; conditions: dose 1-5 µM; outline: as §1
[5] = tested on: MOLT-4; assay: Induction of apoptosis in human MOLT-4 cells assessed as late apoptotic cells at 20 uM measured after 24 hrs by AnnexinV-FITC/PI staining based flowcytometry method (reference value: 2.17%); format: functional; outline: as §2
[6] = tested on: MOLT-4; assay: Antiproliferative activity against human MOLT-4 cells assessed as cell viability at 20 uM by CellTiter-Glo luminescent cell viability assay (reference value: 100%); format: functional; conditions: read-out: Activity
[7] = Toxicity in Balb/c nude mouse xenografted with human MOLT-4 cells assessed as changes in body weight at 10 mg/kg, po administered via gavage qd for 57 days; format: organism-based; conditions: in vivo, 1368 h, dose 10 mg/kg/day, time 57 day
Outline: (§3)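 MOLT-4 cells (2×10^6 in 0.1 mL D-PBS) implanted subcutaneously on the back of BALB/c-nude mice. Once tumours grew, mice were dosed daily by oral gavage at 10 mg/kg for 57 consecutive days. Tumours measured by caliper, with volume = ½ × […]. Body weight was tracked over the same period.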

[8] = Tmax in Sprague-Dawley rat at 3 mg/kg, po measured for 24 hrs by LC-MS/MS analysis; format: ADME, organism-based; conditions: in vivo
Outline: (§4)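 Sprague-Dawley rats dosed orally at 1 or 3 mg/kg, three animals per group. Blood sampled at 0.25, 0.5, 1, 2, 4, 8 and 24 h post-dose. Plasma separated by centrifugation, extracted and quantified by LC-MS/MS. PK parameters (Cmax, AUClast, Tmax, t1/2) derived by non-compartmental software.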

[9] = tested on: SU-DHL10; assay: Induction of apoptosis in human SU-DHL-10 cells assessed as early apoptotic cells at 20 uM measured after 24 hrs by AnnexinV-FITC/PI staining based flowcytometry method (reference value: 6.32%); format: functional; outline: as §2
[10] = Cmax in Sprague-Dawley rat at 3 mg/kg, po measured for 24 hrs by LC-MS/MS analysis; format: ADME, organism-based; design: route oral, time 24 hrs, dose 3 mg/kg; conditions: in vivo; outline: as §4
[11] = tested on: MOLT-4; assay: Antitumour activity against human MOLT-4 cells xenografted in Balb/c nude mouse assessed as inhibition of tumour growth at 10 mg/kg, po administered via gavage qd for 57 days; format: functional; conditions: dose 10.0 mg/kg/day, time 57.0 day; outline: as §3
[12] = target: T1, Phosphatidylinositol 4,5-bisphosphate 3-kinase catalytic subunit delta isoform (Homo sapiens); assay: Inhibition of PI3Kdelta in human SU-DHL-5 cells assessed as inhibition of AKT phosphorylation at Thr308 residue at 1 to 5 uM measured after 3 hrs by western blot assay; format: cell-based; conditions: dose 1-5 µM; outline: as §1
[13] = tested on: MOLT-4; assay: Induction of apoptosis in human MOLT-4 cells assessed as viable cells at 20 uM measured after 24 hrs by AnnexinV-FITC/PI staining based flowcytometry method (reference value: 95.3%); format: functional; conditions: read-out: Activity; outline: as §2
[14] = tested on: MRC5; assay: Cytotoxicity against human MRC5 cells assessed as inhibition of cell viability measured after 48 hrs by MTT assay; format: cell-based; conditions: MRC5, 48 h
Outline: (§5)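 MTT assay in MRC-5 cells seeded at 2×10^6 cells/mL. Compound given in 1% FBS EMEM for 48 h at 37 °C in CO2. MTT solution then added for 3 h at 37 °C. Medium removed and formazan dissolved in DMSO.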

[15] = target: T1, Phosphatidylinositol 4,5-bisphosphate 3-kinase catalytic subunit delta isoform (Homo sapiens); assay: Inhibition of PI3Kdelta in human SU-DHL-5 cells assessed as inhibition of AKT phosphorylation at Ser473 residue at 1 to 5 uM measured after 3 hrs by western blot assay; format: cell-based; conditions: dose 1-5 µM; outline: as §1
[16] = tested on: MOLT-4; assay: Induction of apoptosis in human MOLT-4 cells assessed as necrotic cells at 20 uM measured after 24 hrs by AnnexinV-FITC/PI staining based flowcytometry method (reference value: 0.51%); format: functional; outline: as §2
[17] = Cytotoxicity against human MRC5 cells assessed as inhibition of cell viability at 20 uM measured after 48 hrs by MTT assay; format: cell-based; conditions: read-out: INH; outline: as §5
[18] = Half life in Sprague-Dawley rat at 3 mg/kg, po measured for 24 hrs by LC-MS/MS analysis; format: ADME, organism-based; conditions: in vivo; outline: as §4
[19] = tested on: SU-DHL10; assay: Induction of apoptosis in human SU-DHL-10 cells assessed as late apoptotic cells at 20 uM measured after 24 hrs by AnnexinV-FITC/PI staining based flowcytometry method (reference value: 3.48%); format: functional; outline: as §2
[20] = AUC (last) in Sprague-Dawley rat at 3 mg/kg, po measured for 24 hrs by LC-MS/MS analysis; format: ADME, organism-based; design: route oral, time 24 hrs, dose 3 mg/kg; conditions: in vivo; outline: as §4
[21] = tested on: MOLT-4; assay: Induction of apoptosis in human MOLT-4 cells assessed as early apoptotic cells at 20 uM measured after 24 hrs by AnnexinV-FITC/PI staining based flowcytometry method (reference value: 2.04%); format: functional; outline: as §2
[22] = tested on: SU-DHL-5; assay: Antiproliferative activity against human SU-DHL-5 cells assessed as cell viability at 10 uM by CellTiter-Glo luminescent cell viability assay (reference value: 100%); format: functional; conditions: read-out: Activity

inhibition [1]: Active
inhibition [4]: Active
Tmax [8]: 0.5 h
Cmax [10]: 53 ng/mL
inhibition [12]: Active
inhibition [15]: Active
half-life [18]: 2.7 h
AUC(0-t) at 24 h [20]: 202 ng·h/mL
Structure (SMILES): CC[C@H](Nc1ncnc2[nH]cnc12)c1nc2cccc(F)c2c(=O)n1-c1ccccc1 [IDELALISIB]
viability at 20 µM [2]: 12.2%
Activity [3]: 1.7%
Activity [5]: 22%
viability at 20 µM [6]: 74.6%
Activity [7]: Non-Toxic
Activity [9]: 55.7%
inhibition [11]: Active
viability at 20 µM [13]: 56.5%
IC50 [14]: > 100 µM
Activity [16]: 2.34%
cytotoxicity at 48 h, 20 µM [17]: 18.4%
Activity [19]: 30.4%
Activity [21]: 19.2%
viability at 10 µM [22]: 41.3%
